Measurements reported in ChEMBL document CHEMBL4152223 (Eur J Med Chem, 2018).
Converted amounts (≈) assume the structure as drawn. The source made the active and inactive calls. The rule behind the calls is not given here.

Experiments:
[1] = system: Mycobacterium tuberculosis; experiment: Antimycobacterial activity against Mycobacterium tuberculosis H37Rv after 14 days; type: functional; details: 336 h
[2] = system: Mycobacterium tuberculosis; experiment: Antimycobacterial activity against Mycobacterium tuberculosis H37Rv after 21 days; type: functional; details: 504 h
Mycobacterium avium [3] = experiment: Antimycobacterial activity against INH/RIF/OFX resistant Mycobacterium avium 330/88 after 14 days; type: functional; details: 330/88, 336 h
Mycobacterium avium [4] = experiment: Antimycobacterial activity against INH/RIF/OFX resistant Mycobacterium avium 330/88 after 21 days; type: functional; details: 330/88, 504 h
Mycobacterium kansasii [5] = experiment: Antimycobacterial activity against Mycobacterium kansasii 235/80 after 7 days; type: functional; details: 235/80, 168 h
Mycobacterium kansasii [6] = experiment: Antimycobacterial activity against Mycobacterium kansasii 235/80 after 14 days; type: functional; details: 235/80, 336 h
Mycobacterium kansasii [7] = experiment: Antimycobacterial activity against Mycobacterium kansasii 235/80 after 21 days; type: functional; details: 235/80, 504 h
Mycobacterium kansasii [8] = experiment: Antimycobacterial activity against Mycobacterium kansasii 6509/96 after 7 days; type: functional; details: 6509/96, 168 h
Mycobacterium kansasii [9] = experiment: Antimycobacterial activity against Mycobacterium kansasii 6509/96 after 14 days; type: functional; details: 6509/96, 336 h
Mycobacterium kansasii [10] = experiment: Antimycobacterial activity against Mycobacterium kansasii 6509/96 after 21 days; type: functional; details: 6509/96, 504 h
HepG2 = experiment: Cytotoxicity against human HepG2 cells assessed as reduction in cell viability by MTS assay; type: cell-based
Outline: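 HepG2 human hepatocellular carcinoma cells (passage 2-4) were cultured in Eagle's MEM with 10% FBS, 1% L-glutamine and non-essential amino acids. Compounds were dissolved in DMSO and tested in triplicate at eight concentrations. Viability was read by colorimetric MTS tetrazolium reduction. Controls were 100% viability and 0% viability (10% DMSO). IC50 is the concentration reducing viability to 50% of control.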

[11] = Selectivity index, ratio of IC50 for human HepG2 cells to MIC for Mycobacterium tuberculosis H37Rv after 14 days; type: toxicity; details: read-out: Selectivity Index
Outline: (§1)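 SI is calculated as HepG2 IC50 divided by MIC. HepG2 cells (passage 2-4) were grown in EMEM with 10% FBS, L-glutamine and non-essential amino acids. Compounds in DMSO were tested in triplicate at eight concentrations, and viability was read by MTS tetrazolium reduction. IC50 is the concentration reducing viability to 50% of control. 10% DMSO served as the 0% viability control.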

[12] = Selectivity index, ratio of IC50 for human HepG2 cells to MIC for Mycobacterium kansasii 235/80; type: toxicity; details: read-out: Selectivity Index; outline: as §1
[13] = Selectivity index, ratio of IC50 for human HepG2 cells to MIC for Mycobacterium kansasii 6509/96; type: toxicity; details: read-out: Selectivity Index; outline: as §1
[14] = molecular target: T1, Enoyl-[acyl-carrier-protein] reductase [NADH] (Mycobacterium tuberculosis) (UniProt P9WGR1); experiment: Inhibition of Mycobacterium tuberculosis H37Rv InhA assessed as reduction of trehalose monomycolate synthesis at 36.5 uM preincubated for 1 hr followed by [14C]glucose addition and measured after 24 hrs by TLC analysis
T1 sequence (whole entry): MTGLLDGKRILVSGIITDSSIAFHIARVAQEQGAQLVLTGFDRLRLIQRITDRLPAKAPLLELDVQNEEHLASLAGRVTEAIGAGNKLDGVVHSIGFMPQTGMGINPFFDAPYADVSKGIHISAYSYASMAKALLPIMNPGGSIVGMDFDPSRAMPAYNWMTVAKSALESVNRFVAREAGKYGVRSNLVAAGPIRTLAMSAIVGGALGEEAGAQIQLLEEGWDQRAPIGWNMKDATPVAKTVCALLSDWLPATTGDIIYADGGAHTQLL

[15] = molecular target: T1, Enoyl-[acyl-carrier-protein] reductase [NADH] (Mycobacterium tuberculosis); experiment: Inhibition of Mycobacterium tuberculosis H37Rv InhA assessed as reduction of trehalose dimycolate synthesis at 36.5 uM preincubated for 1 hr followed by [14C]glucose addition and measured after 24 hrs by TLC analysis

| Structure (SMILES) | MIC [1] [µM] | MIC [2] [µM] | MIC (Mycobacterium avium [3]) [µM] | MIC (Mycobacterium avium [4]) [µM] | MIC (Mycobacterium kansasii [5]) [µM] | MIC (Mycobacterium kansasii [6]) [µM] | MIC (Mycobacterium kansasii [7]) [µM] | MIC (Mycobacterium kansasii [8]) [µM] | MIC (Mycobacterium kansasii [9]) [µM] | MIC (Mycobacterium kansasii [10]) [µM] | IC50 (HepG2) [mM] | selectivity ratio at 336 h [11] | selectivity ratio [12] | selectivity ratio [13] | inhibition [14] | inhibition [15] |
| --- | --- | --- | --- | --- | --- | --- | --- | --- | --- | --- | --- | --- | --- | --- | --- | --- |
| CCNC(=O)NNC(=O)c1ccncc1 | 1 (≈ 0.208 µg/mL) | 2 (≈ 0.416 µg/mL) | 1000 (≈ 208 µg/mL) | > 1000 | 32 (≈ 6.66 µg/mL) | 62.5 (≈ 13 µg/mL) | 62.5 (≈ 13 µg/mL) | 32 (≈ 6.66 µg/mL) | 62.5 (≈ 13 µg/mL) | 62.5 (≈ 13 µg/mL) | > 4 | > 2000 | > 64 | > 64 | – | – |
| CCCCCNC(=O)NNC(=O)c1ccncc1 | 8 (≈ 2 µg/mL) | 8 (≈ 2 µg/mL) | > 1000 | > 1000 | 62.5 (≈ 15.6 µg/mL) | 125 (≈ 31.3 µg/mL) | 125 (≈ 31.3 µg/mL) | 125 (≈ 31.3 µg/mL) | 125 (≈ 31.3 µg/mL) | 125 (≈ 31.3 µg/mL) | > 4 | > 500 | > 32 | > 32 | – | – |
| NNC(=O)c1ccncc1 [ISONIAZID] | 0.5 (≈ 0.0686 µg/mL) | 1 (≈ 0.137 µg/mL) | > 250 | > 250 | > 250 | > 250 | > 250 | 8 (≈ 1.1 µg/mL) | 8 (≈ 1.1 µg/mL) | 8 (≈ 1.1 µg/mL) | > 5 | > 5000 | > 625 | > 625 | Active | Active |
